Compound activity as filed in PubChem.
MrgX1 allo act: human MrgX1 positive allosteric modulation, primary screen. MrgX1-HEK293, Fluo-4 calcium flux, FDSS; stronger effect = higher value. B-score at 10 µM. 0.63% of 310,000 active;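 active = plate-corrected calcium response at least 3 library SD above typical, normal starting fluorescence, not activating the receptor alone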;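 note: compound read alongside a low EC10 to EC30 dose of BAM8-22 agonist; peak minus trough fluorescence over baseline measured at the second addition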
Target sequence (Q96LB2 whole entry, looked up): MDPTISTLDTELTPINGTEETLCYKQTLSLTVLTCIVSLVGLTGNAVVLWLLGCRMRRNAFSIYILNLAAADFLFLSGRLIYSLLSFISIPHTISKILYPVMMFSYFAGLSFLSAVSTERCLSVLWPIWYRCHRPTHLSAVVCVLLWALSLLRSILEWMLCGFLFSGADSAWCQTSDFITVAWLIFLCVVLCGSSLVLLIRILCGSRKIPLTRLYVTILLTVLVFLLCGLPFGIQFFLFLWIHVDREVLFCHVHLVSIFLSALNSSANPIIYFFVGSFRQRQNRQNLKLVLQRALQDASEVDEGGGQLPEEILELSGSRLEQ
MrgX1 antag: human MrgX1 receptor antagonism, primary screen; MRGX1-HEK293 calcium flux, Fluo-4, BAM8-22 antagonism; stronger effect = lower value; B-score at 10 µM; 1.3% of 310,000 active;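 active = calcium-response B-score plate-corrected more than 3 library SD below zero, starting fluorescence within 5 deviations, no agonist response on first addition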;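 note: peak minus trough fluorescence over baseline after final BAM8-22 challenge near maximal dose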
RGS4 block: human RGS4 inhibition; P49798; HEK293 M3R/RGS4 inducible, Fluo-4 calcium flux; stronger effect = higher value; triggered by carbachol at its EC20; B-score at 10 µM; 0.45% of 310,000 active; AID 463165;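 active = B-score, a plate-corrected calcium signal, over three deviations above library mean, with baseline fluorescence within five deviations of library mean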;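 note: RGS4 expression induced by doxycycline in cells with stable M3 receptor; B-score is computed from the integrated fluorescence ratio over baseline after carbachol; higher B-score means a larger calcium signal and so more RGS4 inhibition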
Target sequence (P49798 whole entry, looked up): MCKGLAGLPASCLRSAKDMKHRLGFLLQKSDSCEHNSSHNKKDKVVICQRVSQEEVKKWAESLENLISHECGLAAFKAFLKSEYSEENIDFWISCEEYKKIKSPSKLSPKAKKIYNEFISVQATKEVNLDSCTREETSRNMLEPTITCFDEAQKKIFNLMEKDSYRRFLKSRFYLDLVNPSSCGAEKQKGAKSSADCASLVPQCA
MrgX1 agonist: activates human MrgX1 receptor signaling. Q96LB2. MrgX1-HEK293 cells, Fluo-4 calcium fluorescence, agonist mode; stronger effect = higher value. B-score at 10 µM. 0.44% of 310,000 active. AID 588627;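 active = calcium response B-score plate-corrected fluorescence ratio at least 3 library SD, with starting fluorescence B-score inside 5 SD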
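Material: MrgX1-expressing HEK293 cells; input: 15,000 cells per well; doses: test compound given as first of three sequential additions; schedule: overnight plating before 1 h dye loading; technique: Fluo-4 NW calcium-flux fluorescence, kinetic read; evaluation: baseline-normalised fluorescence change ratio, B-scored; control set: plate-wise positive and negative controls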
RGS4 pot: potentiators or activators of RGS4 | 0.92% of 310,000 active | B-score at 10 µM | HEK293 M3R/inducible RGS4, carbachol calcium flux Fluo4; stronger effect = lower value;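 active = B-score of the integrated calcium signal more than 4 SD below the library mean, with starting fluorescence not abnormally high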;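 note: negative B-score means reduced calcium response which marks RGS4 activation or potentiation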
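Detection: kinetic calcium fluorescence imaging with Fluo4-AM dye, 2 µM / Material: HEK293 cells with stable M3R and inducible RGS4 / Schedule: recording 10 s baseline at 1 Hz, 100 s post-agonist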
MrgX1 ant reconf: confirmation of human MrgX1 receptor antagonists. shares compounds with MrgX1 antag. remaining BAM8-22 calcium response % of control (stronger effect = lower value), % at 10 µM. AID 602420. 19% of 2,300 active. MrgX1-HEK293, BAM8-22 calcium flux, Fluo-4; stronger effect = lower value;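 active = remaining agonist calcium response no higher than 100% minus 3 SD of agonist-only control wells, with starting fluorescence near control levels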;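 note: agonist BAM8-22 given at a near maximal EC90 to ECmax level; peak minus minimum fluorescence divided by baseline after agonist addition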
HEK293 Ca flux: counter-screen for MrgX1 antagonists: effect in parental HEK293 cells; 2% of 4,000 active; shares compounds with MrgX1 antag; AID 624111; fluorescence ratio F(max-min)/F0 at 10 µM; Fluo-4 calcium fluorescence, FDSS;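 active = duplicate-averaged calcium fluorescence ratio at least three times the standard deviation of buffer wells, a nonspecific response in parental cells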
HEK293 Ca counter: activity in parental HEK293 cells without MrgX1; shares compounds with MrgX1 antag; parental HEK293 calcium flux, Fluo-4 fluorescence ratio; stronger effect = higher value; fluorescence ratio F(max-min)/F0 at 10 µM; 0.4% of 4,000 active; AID 624114;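 active = calcium fluorescence ratio, averaged over duplicates, at least 3 SD of the buffer-well ratio, meaning a nonspecific response in receptor-free cells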;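 note: untransfected parental HEK293 lacking MrgX1 used as counterscreen for MrgX1 allosteric activators; fluorescence change taken during the second addition on a kinetic imager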
HEK293 Ca cntr2: counter-screen for MrgX1 activators: effect in parental HEK293 cells; shares compounds with MrgX1 antag; Fluo-4 calcium fluorescence (FDSS); stronger effect = higher value; fluorescence ratio F(max-min)/F0 at 10 µM; 8.7% of 4,000 active; AID 624115;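 active = calcium fluorescence ratio at least three times the spread of buffer wells, meaning a non-specific response in parental cells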
Active calls of the source: *. Compounds with a hit are over-represented: about 3.5% of the library has one in this group of screens.

CCc1noc(C)c1C(=O)N1CCCC1 was read as MrgX1 allo act inactive, MrgX1 antag -4.7*, RGS4 block inactive, MrgX1 agonist inactive, RGS4 pot inactive, MrgX1 ant reconf 78%*, HEK293 Ca flux inactive, HEK293 Ca counter inactive and HEK293 Ca cntr2 inactive.
`CCCn1c(N)c(NCCN2CCOCC2)c(=O)[nH]c1=O` gave MrgX1 allo act inactive, MrgX1 antag -5.9*, RGS4 block inactive, MrgX1 agonist inactive, RGS4 pot inactive, MrgX1 ant reconf inactive, HEK293 Ca flux inactive, HEK293 Ca counter inactive and HEK293 Ca cntr2 inactive.
Cc1ccc(NC(=O)CCN2C(=O)CSC2=O)c(C)c1 was read as MrgX1 allo act inactive, MrgX1 antag -4.6*, RGS4 block inactive, MrgX1 agonist inactive, RGS4 pot inactive, MrgX1 ant reconf inactive, HEK293 Ca flux inactive, HEK293 Ca counter inactive and HEK293 Ca cntr2 inactive.
`CCOC(=O)C1=C(O)/C(=C\c2sccc2C)N=C1C` gave MrgX1 allo act inactive, MrgX1 antag -5.2*, RGS4 block inactive, MrgX1 agonist inactive, RGS4 pot inactive, MrgX1 ant reconf inactive, HEK293 Ca flux inactive, HEK293 Ca counter inactive and HEK293 Ca cntr2 inactive.
`CCN(C(=O)c1ccc(S(=O)(=O)N2CCC(C)CC2)cc1)C1CCS(=O)(=O)C1` (stereo not drawn) gave MrgX1 allo act inactive, MrgX1 antag -4.6*, RGS4 block inactive, MrgX1 agonist inactive, RGS4 pot inactive, MrgX1 ant reconf inactive, HEK293 Ca flux inactive, HEK293 Ca counter inactive and HEK293 Ca cntr2 inactive.
Screening COc1ccccc1NC(=O)C(C)Sc1nc2ccccc2c(=O)n1CC1CCCO1 (stereo not drawn) returned MrgX1 allo act inactive, MrgX1 antag inactive, RGS4 block inactive, MrgX1 agonist inactive and RGS4 pot inactive.
`O=C(O)c1cc([N+](=O)[O-])c(N2CCCC2)c([N+](=O)[O-])c1` gave MrgX1 allo act inactive, MrgX1 antag inactive, RGS4 block inactive, MrgX1 agonist inactive and RGS4 pot inactive.
For O=C(Nc1cc(S(=O)(=O)N2CCOCC2)ccc1N1CCOCC1)c1cccc(S(=O)(=O)N2CCCCC2)c1 the results were MrgX1 allo act inactive, MrgX1 antag inactive, RGS4 block inactive, MrgX1 agonist inactive and RGS4 pot inactive.
Cc1ccc(C(CNS(=O)(=O)c2ccccc2)N2CCN(C)CC2)cc1 (stereo not drawn) was read as MrgX1 allo act inactive, MrgX1 antag -8.1*, RGS4 block inactive, MrgX1 agonist inactive, RGS4 pot inactive, MrgX1 ant reconf inactive, HEK293 Ca flux inactive, HEK293 Ca counter inactive and HEK293 Ca cntr2 inactive.
C=CCn1c(SCC(=O)Nc2ccc(F)cc2F)nnc1-c1cnccn1 was read as MrgX1 allo act inactive, MrgX1 antag inactive, RGS4 block inactive, MrgX1 agonist inactive and RGS4 pot inactive.
Fc1ccc(CN2CCSCC2)cc1F was read as MrgX1 allo act inactive, MrgX1 antag -4.5*, RGS4 block inactive, MrgX1 agonist inactive, RGS4 pot inactive, MrgX1 ant reconf inactive, HEK293 Ca flux inactive, HEK293 Ca counter inactive and HEK293 Ca cntr2 inactive.
Screening O=C(Nc1ccncc1)c1cncc(Br)c1 returned MrgX1 allo act inactive, MrgX1 antag -5.4*, RGS4 block inactive, MrgX1 agonist inactive, RGS4 pot inactive, MrgX1 ant reconf inactive, HEK293 Ca flux inactive, HEK293 Ca counter inactive and HEK293 Ca cntr2 inactive.
Screening COc1cc(/C=C2/C(=O)N(c3ccc(Br)cc3)N=C2C)cc([N+](=O)[O-])c1O returned MrgX1 allo act inactive, MrgX1 antag inactive, RGS4 block inactive, MrgX1 agonist inactive and RGS4 pot inactive.
CC(=O)COc1ncnc2c(Cl)cc(Cl)cc12 was read as MrgX1 allo act inactive, MrgX1 antag -4.9*, RGS4 block inactive, MrgX1 agonist inactive, RGS4 pot inactive, MrgX1 ant reconf inactive, HEK293 Ca flux inactive, HEK293 Ca counter inactive and HEK293 Ca cntr2 inactive.
For O=C1C(=O)N(CCCN2CCOCC2)C(c2cccs2)/C1=C(/O)c1ccc2c(c1)OCO2 (stereo not drawn) the results were RGS4 block inactive and RGS4 pot inactive.
Screening CC(C)C(NS(=O)(=O)c1cccs1)C(=O)NCc1ccc2c(c1)OCO2 (stereo not drawn) returned MrgX1 allo act inactive, MrgX1 antag -4.6*, RGS4 block inactive, MrgX1 agonist inactive, RGS4 pot inactive, MrgX1 ant reconf inactive, HEK293 Ca flux inactive, HEK293 Ca counter inactive and HEK293 Ca cntr2 inactive.
`Cc1ccccc1-n1ncc2c1CC(C)(C)CC2NC(=O)c1ccncc1` (stereo not drawn) gave MrgX1 allo act inactive, MrgX1 antag inactive, RGS4 block inactive, MrgX1 agonist inactive and RGS4 pot inactive.
`COc1ccc(-c2cc(-c3ccccc3)nc(-c3ccc4c(c3)NC(=O)CO4)c2)cc1` gave MrgX1 allo act inactive, MrgX1 antag -5.9*, RGS4 block inactive, MrgX1 agonist inactive, RGS4 pot inactive, MrgX1 ant reconf inactive, HEK293 Ca flux inactive, HEK293 Ca counter inactive and HEK293 Ca cntr2 inactive.
For Cn1cccc1-c1nc2ccccc2n1Cc1ccccc1 the results were MrgX1 allo act inactive, MrgX1 antag -4.9*, RGS4 block inactive, MrgX1 agonist inactive, RGS4 pot inactive, MrgX1 ant reconf inactive, HEK293 Ca flux inactive, HEK293 Ca counter inactive and HEK293 Ca cntr2 inactive.
COc1ccc(Cl)cc1NC(=S)NCc1ccco1 was read as MrgX1 allo act inactive, MrgX1 antag inactive, RGS4 block inactive, MrgX1 agonist inactive and RGS4 pot inactive.
